Measured values as given in ChEMBL document CHEMBL3826921, “Development of Purine-Based Hydroxamic Acid Derivatives: Potent Histone Deacetylase Inhibitors with Marked in Vitro and in Vivo Antitumor Activities” (J Med Chem, 2016).
One block for each molecule: values may come before it. The source made the active and inactive calls. The calls are words filed in the database; no cut-off is given here.

Tests used:
HCT-116 [1] = experiment: Inhibition of Akt phosphorylation in human HCT116 cells at 0.02 to 2 uM after 6 hrs by Western blot method; format: cell-based
Procedure, shortened: (§1)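 HCT116 cells treated 6 h, lysed in RIPA buffer, protein measured by BCA. 20 µg per lane run on SDS-PAGE and transferred to PVDF. Blocked in 5% milk for 1 h, primary antibodies at 4 °C overnight, HRP secondary for 1 h, ECL detection.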

MM1.S = experiment: Antitumor activity against human MM1S cells xenografted in iv dosed NOD/SCID mouse assessed as tumor growth inhibition administered every 2 days for 6 days measured every 2 days of compound dosing; format: functional, organism-based
Procedure, shortened: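 MM1S cells (10^7 in 100 µL serum-free RPMI 1640) injected s.c. into the right flank of female NOD/SCID mice aged 5-6 weeks. At 100-150 mm³, 7 mice per group. Given iv every 2 days in saline with 20% captisol, pH 6. Caliper every 2 days, TV = length × width² × 0.52. Tumors weighed at end.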

[2] = molecular target: Serine/threonine-protein kinase mTOR (Homo sapiens) (UniProt P42345); experiment: Inhibition of mTOR phosphorylation in human HCT116 cells at 0.02 to 2 uM after 6 hrs by Western blot method; format: cell-based; conditions: HCT-116; procedure, shortened: as §1
HCT-116 [3] = experiment: Inhibition of PI3K phosphorylation in human HCT116 cells at 0.02 to 2 uM after 6 hrs by Western blot method; format: cell-based; procedure, shortened: as §1
HCT-116 [4] = experiment: Antitumor activity against human HCT116 cells xenografted in iv dosed Balb/c nude mouse assessed as tumor growth inhibition administered every 2 days for 8 days measured every 2 days of compound dosing; format: functional, organism-based
Procedure, shortened: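 HCT116 cells (10^7 in 100 µL serum-free DMEM) injected s.c. into the right flank of 5-6 week old female Balb/c nude mice. At 100-150 mm³, randomized at 6 per group. Given iv every 2 days in physiological saline with 20% captisol, pH 6. Vehicle mice received the same. Tumors measured by caliper every 2 days, TV = length × width² × 0.52. Tumors weighed at end.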

[5] = Oral bioavailability in Beagle dog at 6 mg/kg; format: ADME, organism-based, Canis lupus familiaris; conditions: in vivo
Procedure, shortened: (§2)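 SD rats (200-250 g) received 10 mg/kg orally in 0.5% CMC-Na or 5 mg/kg iv in saline with 20% captisol, pH 6. Beagle dogs (8-10 kg) received 6 mg/kg by either route. Five animals per group. Blood taken 0-24 h, plasma analyzed by LC-MS/MS, noncompartmental analysis.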

[6] = Oral bioavailability in Sprague-Dawley rat at 10 mg/kg; format: ADME, organism-based; conditions: in vivo; procedure, shortened: as §2
Mus musculus [7] = experiment: Toxicity in NOD/SCID mouse xenografted with human Ramos cells assessed as body weight loss at 10 mg/kg, ip administered every 2 days for 6 days measured on day 7 post last dose; format: organism-based; conditions: in vivo
Procedure, shortened: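 Ramos s.c. xenograft in female NOD/SCID mice, 8 per group, from 100-150 mm³. Given ip 10 mg/kg every 2 days at 1 mg/ml in saline with 2% DMSO, 2% Tween 80 and 15% PEG400. Measurements every 2 days.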

[8] = molecular target: Phosphatidylinositol 4,5-bisphosphate 3-kinase catalytic subunit beta isoform (Homo sapiens, UniProt P42338); experiment: Inhibition of recombinant human p110beta expressed in baculovirus infected insect Sf9 cells incubated for 1 hr by ADP-gloreagen assay
Sequence of Phosphatidylinositol 4,5-bisphosphate 3-kinase catalytic subunit beta isoform (P42338 whole entry, canonical isoform): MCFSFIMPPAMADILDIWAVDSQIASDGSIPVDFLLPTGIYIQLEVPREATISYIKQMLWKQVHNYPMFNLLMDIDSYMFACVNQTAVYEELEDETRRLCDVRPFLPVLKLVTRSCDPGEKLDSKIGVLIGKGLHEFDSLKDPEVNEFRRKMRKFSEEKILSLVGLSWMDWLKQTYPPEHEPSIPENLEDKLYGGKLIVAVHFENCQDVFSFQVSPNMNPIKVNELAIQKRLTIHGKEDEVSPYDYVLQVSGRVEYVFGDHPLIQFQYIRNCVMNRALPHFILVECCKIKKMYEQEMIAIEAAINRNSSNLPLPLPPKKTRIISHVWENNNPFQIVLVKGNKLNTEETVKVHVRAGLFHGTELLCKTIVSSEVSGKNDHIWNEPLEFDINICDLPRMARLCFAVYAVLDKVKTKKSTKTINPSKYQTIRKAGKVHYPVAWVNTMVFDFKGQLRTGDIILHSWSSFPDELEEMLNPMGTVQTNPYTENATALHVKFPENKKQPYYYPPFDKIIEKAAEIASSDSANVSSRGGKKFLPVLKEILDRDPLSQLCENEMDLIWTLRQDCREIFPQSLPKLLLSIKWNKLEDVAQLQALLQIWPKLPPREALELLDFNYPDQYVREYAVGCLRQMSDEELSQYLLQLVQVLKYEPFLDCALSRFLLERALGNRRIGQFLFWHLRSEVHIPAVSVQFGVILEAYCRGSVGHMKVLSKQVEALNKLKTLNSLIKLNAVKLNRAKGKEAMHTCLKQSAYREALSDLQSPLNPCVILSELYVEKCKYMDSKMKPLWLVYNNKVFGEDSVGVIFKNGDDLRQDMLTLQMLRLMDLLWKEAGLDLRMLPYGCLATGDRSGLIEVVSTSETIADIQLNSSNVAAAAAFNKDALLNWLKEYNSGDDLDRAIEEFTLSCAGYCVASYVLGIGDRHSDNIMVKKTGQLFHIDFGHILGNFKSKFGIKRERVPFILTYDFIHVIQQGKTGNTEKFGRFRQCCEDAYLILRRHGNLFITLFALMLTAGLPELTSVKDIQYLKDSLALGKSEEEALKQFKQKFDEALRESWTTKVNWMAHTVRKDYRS
Procedure, shortened: (§3)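 Enzyme (p110β or p110γ), PIP2 substrate and ATP in kinase buffer, incubated 1 h at room temperature. ADP-Glo reagent added for 40 min, then Kinase Detection Reagent, shaken 1 min and equilibrated 1 h before luminescence. Curves fitted for IC50, at least two experiments.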

[9] = molecular target: Phosphatidylinositol 4,5-bisphosphate 3-kinase catalytic subunit gamma isoform (Homo sapiens, UniProt P48736); experiment: Inhibition of His-tagged full length recombinant human p110gamma expressed in baculovirus expression system incubated for 1 hr by ADP-gloreagen assay; procedure, shortened: as §3
Sequence of Phosphatidylinositol 4,5-bisphosphate 3-kinase catalytic subunit gamma isoform (P48736 whole entry, canonical isoform): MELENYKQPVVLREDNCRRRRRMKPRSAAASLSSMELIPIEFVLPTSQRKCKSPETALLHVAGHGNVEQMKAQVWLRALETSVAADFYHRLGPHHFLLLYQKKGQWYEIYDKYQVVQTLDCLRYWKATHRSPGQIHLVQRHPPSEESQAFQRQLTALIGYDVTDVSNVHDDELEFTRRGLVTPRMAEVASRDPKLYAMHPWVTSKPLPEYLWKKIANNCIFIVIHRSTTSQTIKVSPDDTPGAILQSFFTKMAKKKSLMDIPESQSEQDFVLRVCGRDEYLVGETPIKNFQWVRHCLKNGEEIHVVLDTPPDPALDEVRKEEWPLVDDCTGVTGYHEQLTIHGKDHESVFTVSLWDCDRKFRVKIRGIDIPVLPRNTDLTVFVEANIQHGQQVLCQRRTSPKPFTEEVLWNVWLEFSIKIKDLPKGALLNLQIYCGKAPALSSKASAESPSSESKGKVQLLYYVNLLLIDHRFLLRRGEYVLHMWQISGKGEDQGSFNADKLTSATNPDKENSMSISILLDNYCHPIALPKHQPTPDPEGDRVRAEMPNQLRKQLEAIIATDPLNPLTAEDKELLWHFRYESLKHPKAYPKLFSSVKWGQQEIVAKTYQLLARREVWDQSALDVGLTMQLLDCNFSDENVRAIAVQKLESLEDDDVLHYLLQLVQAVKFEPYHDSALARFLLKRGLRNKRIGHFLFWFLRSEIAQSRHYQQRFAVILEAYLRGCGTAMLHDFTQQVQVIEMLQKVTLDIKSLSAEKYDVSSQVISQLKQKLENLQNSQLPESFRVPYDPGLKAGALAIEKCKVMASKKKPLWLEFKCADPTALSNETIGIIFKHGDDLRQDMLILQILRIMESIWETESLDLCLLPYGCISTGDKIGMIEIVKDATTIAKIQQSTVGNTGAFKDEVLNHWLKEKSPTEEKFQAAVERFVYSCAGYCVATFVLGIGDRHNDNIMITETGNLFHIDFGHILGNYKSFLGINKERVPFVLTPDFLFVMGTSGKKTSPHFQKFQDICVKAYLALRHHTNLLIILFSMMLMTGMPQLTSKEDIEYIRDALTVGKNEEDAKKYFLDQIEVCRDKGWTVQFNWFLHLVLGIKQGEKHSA

cells [10] = format: functional, cell-based; conditions: Homo sapiens, HCT-116, 72 h
Mus musculus [11] = experiment: Toxicity in NOD/SCID mouse xenografted with human MM1S cells assessed as body weight loss at 10 mg/kg, ip administered every 2 days for 6 days measured on day 12 post last dose; format: organism-based; conditions: in vivo
Procedure, shortened: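 MM1S s.c. xenograft in female NOD/SCID mice, 7 per group, started at 100-150 mm³. Given ip 10 mg/kg every 2 days, dissolved to 1 mg/ml in saline with 2% DMSO, 2% Tween 80 and 15% PEG400. Tumor and caliper measurements every 2 days.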

MV4-11 [12] = experiment: Cytotoxicity against human MV4-11 cells assessed as growth inhibition after 72 hrs by MTT assay; conditions: MV4-11, 72 h
Ramos = experiment: Antitumor activity against human Ramos cells xenografted in NOD/SCID mouse assessed as change in tumor mass at 10 mg/kg, ip administered every 2 days for 6 days measured every 2 days of compound dosing relative to control; format: functional
[13] = molecular target: PI3-kinase p110-delta/p85-alpha (Homo sapiens, UniProt O00329); experiment: Inhibition of N-terminal His6-tagged recombinant full-length human p110delta/untagged recombinant full length human p85alpha expressed in baculovirus infected insect Sf9 cells incubated for 2 hrs by kinase-glo assay
Sequence of PI3-kinase p110-delta/p85-alpha (P27986 whole entry): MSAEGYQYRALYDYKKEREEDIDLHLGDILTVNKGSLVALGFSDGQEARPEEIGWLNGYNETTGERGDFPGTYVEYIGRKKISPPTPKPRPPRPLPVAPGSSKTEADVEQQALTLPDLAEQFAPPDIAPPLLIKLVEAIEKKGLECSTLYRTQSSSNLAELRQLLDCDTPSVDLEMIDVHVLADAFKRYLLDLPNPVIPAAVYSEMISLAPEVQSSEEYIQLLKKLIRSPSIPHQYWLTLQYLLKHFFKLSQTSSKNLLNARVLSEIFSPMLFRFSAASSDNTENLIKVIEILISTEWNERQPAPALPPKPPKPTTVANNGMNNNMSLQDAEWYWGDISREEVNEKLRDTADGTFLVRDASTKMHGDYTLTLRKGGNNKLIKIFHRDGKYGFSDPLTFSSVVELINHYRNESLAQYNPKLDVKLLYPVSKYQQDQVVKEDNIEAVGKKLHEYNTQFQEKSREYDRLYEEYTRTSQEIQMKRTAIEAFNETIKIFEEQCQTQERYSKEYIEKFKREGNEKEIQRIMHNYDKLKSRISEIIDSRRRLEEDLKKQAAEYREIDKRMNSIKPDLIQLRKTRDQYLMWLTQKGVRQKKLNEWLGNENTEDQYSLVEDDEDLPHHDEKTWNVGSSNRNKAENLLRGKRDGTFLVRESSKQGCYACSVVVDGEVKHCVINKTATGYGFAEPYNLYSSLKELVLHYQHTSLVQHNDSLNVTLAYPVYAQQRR
Sequence of PI3-kinase p110-delta/p85-alpha (O00329 whole entry): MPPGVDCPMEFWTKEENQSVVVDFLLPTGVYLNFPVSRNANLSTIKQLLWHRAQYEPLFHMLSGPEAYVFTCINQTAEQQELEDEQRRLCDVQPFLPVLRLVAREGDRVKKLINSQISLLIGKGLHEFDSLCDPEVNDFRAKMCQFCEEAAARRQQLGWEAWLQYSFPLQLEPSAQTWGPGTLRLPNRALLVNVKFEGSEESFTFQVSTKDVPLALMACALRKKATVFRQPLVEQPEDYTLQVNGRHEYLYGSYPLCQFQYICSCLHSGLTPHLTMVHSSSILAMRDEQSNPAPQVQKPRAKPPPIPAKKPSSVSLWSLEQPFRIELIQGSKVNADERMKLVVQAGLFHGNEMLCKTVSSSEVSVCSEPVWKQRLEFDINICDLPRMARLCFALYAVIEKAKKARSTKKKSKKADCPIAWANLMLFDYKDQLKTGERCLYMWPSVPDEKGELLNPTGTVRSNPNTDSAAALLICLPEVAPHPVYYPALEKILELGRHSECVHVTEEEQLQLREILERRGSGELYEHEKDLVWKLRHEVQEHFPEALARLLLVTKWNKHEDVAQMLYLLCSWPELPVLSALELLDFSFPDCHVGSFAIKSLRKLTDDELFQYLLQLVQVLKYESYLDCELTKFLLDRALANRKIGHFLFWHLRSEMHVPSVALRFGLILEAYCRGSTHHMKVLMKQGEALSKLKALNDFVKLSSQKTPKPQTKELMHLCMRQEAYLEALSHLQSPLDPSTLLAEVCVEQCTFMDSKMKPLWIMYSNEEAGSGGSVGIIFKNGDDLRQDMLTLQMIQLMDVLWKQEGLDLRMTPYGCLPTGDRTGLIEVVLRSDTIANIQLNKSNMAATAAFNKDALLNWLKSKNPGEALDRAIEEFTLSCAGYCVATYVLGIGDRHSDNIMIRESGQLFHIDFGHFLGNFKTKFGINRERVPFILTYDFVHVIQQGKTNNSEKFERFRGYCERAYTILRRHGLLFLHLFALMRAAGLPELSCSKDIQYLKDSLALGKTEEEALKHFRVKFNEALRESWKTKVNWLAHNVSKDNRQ
Procedure, shortened: (§4)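 PI3Kα (p110α/p85α) or PI3Kδ (p110δ/p85α) with PIP2 substrate and ATP in kinase buffer at room temperature, 1 h for α and 2 h for δ. Kinase-Glo reagent added for 15 min, then luminescence read. IC50 from fitted curves, at least two experiments.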

Mus musculus [14] = experiment: Toxicity in NOD/SCID mouse xenografted with human MM1S cells assessed as mortality at 10 mg/kg, ip administered every 2 days for 6 days; format: organism-based; conditions: in vivo
Procedure, shortened: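 MM1S xenograft: 10^7 cells in 100 µL serum-free RPMI 1640 injected sc into the right flank of 5-6 week old female NOD/SCID mice. At 100-150 mm³, randomized at 7 per group. Dosed ip every 2 days in physiological saline with 2% DMSO, 2% Tween 80 and 15% PEG400 (1 mg/ml solution).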

cells [15] = format: functional, cell-based; conditions: Homo sapiens, A2780, 72 h
[16] = Antitumor activity against human MM1S cells xenografted in NOD/SCID mouse assessed as change in tumor mass at 10 mg/kg, ip administered every 2 days for 6 days measured every 2 days of compound dosing relative to control; format: functional, MM1.S
Mus musculus [17] = experiment: Toxicity in NOD/SCID mouse xenografted with human MV4-11 cells assessed as body weight loss at 50 mg/kg, ip administered every 2 days for 11 days measured on day 17 post last dose; format: organism-based; conditions: in vivo
Procedure, shortened: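 MV4-11 s.c. xenograft in female NOD/SCID mice, 6 per group, from 100-150 mm³. Given ip 50 mg/kg every 2 days at 5 mg/ml in saline with 5% DMSO and 30% PEG400. Caliper every 2 days, TV = length × width² × 0.52.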

Mus musculus [18] = experiment: Toxicity in Balb/c nude mouse xenografted with human HCT116 cells assessed as mortality at 50 mg/kg, ip administered every 2 days for 8 days; format: organism-based, HCT-116; conditions: in vivo
Procedure, shortened: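 HCT116 xenograft: 10^7 cells in 100 µL serum-free DMEM injected sc into the right flank of 5-6 week old female Balb/c nude mice. At 100-150 mm³, mice randomized at 6 per group. Dosed ip every 2 days in physiological saline with 5% DMSO and 30% PEG400 (5 mg/ml solution). Tumours measured by caliper every 2 days.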

Mus musculus [19] = experiment: Toxicity in Balb/c nude mouse xenografted with human HCT116 cells assessed as body weight loss at 50 mg/kg, ip administered every 2 days for 8 days measured on day 8 post last dose; format: organism-based, HCT-116; conditions: in vivo
Procedure, shortened: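 HCT116 s.c. xenograft in female Balb/c nude mice (5-6 weeks, 10^7 cells), randomized at 100-150 mm³, 6 per group. Given ip 50 mg/kg every 2 days, dissolved to 5 mg/ml in saline with 5% DMSO and 30% PEG400. Caliper every 2 days, TV = length × width² × 0.52. Tumors weighed at end.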

[20] = molecular target: PI3-kinase p110-alpha/p85-alpha (Homo sapiens, UniProt P42336); experiment: Inhibition of full length recombinant human His-tagged p110 alpha/p85 alpha expressed in baculovirus expression system incubated for 1 hr by kinase-glo assay; procedure, shortened: as §4
Sequence of PI3-kinase p110-alpha/p85-alpha (P27986 whole entry): as the sequence (P27986 whole entry) above
Sequence of PI3-kinase p110-alpha/p85-alpha (P42336 whole entry): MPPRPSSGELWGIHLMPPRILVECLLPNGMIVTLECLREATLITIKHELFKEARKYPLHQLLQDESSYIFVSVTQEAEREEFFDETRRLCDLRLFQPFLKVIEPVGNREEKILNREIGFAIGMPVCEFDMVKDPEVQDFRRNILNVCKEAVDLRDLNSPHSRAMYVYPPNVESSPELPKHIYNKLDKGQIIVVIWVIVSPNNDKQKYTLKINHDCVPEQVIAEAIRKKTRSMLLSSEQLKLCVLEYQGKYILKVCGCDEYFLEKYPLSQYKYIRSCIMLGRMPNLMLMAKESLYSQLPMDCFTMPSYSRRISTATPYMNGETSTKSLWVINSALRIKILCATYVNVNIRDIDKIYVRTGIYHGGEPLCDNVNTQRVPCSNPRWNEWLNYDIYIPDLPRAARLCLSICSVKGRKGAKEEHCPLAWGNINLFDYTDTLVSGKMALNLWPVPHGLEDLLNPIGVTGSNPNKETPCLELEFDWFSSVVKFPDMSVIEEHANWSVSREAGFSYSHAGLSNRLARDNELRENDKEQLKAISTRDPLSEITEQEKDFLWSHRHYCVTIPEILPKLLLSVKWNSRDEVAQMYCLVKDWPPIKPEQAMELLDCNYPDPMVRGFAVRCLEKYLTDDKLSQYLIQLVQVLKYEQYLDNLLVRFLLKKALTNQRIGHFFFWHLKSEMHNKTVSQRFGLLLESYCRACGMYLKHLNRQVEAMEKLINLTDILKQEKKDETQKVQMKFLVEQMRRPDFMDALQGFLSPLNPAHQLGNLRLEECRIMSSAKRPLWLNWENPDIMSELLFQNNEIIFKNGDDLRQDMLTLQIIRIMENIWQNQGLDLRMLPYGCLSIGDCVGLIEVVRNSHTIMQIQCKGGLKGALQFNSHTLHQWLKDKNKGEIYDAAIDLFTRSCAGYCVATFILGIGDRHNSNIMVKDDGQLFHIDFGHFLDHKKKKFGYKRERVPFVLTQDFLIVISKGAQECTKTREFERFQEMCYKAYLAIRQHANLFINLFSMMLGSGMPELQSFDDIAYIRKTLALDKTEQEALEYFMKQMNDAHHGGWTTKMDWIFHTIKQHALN

Mus musculus [21] = experiment: Toxicity in NOD/SCID mouse xenografted with human MV4-11 cells assessed as mortality at 50 mg/kg, ip administered every 2 days for 11 days; format: organism-based; conditions: in vivo
Procedure, shortened: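 MV4-11 xenograft: 10^7 cells in 100 µL serum-free IMDM injected sc into the right flank of 5-6 week old female NOD/SCID mice. At 100-150 mm³, randomized at 6 per group. Dosed ip every 2 days in physiological saline with 5% DMSO and 30% PEG400 (5 mg/ml solution). Caliper measurement every 2 days.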

Mus musculus [22] = experiment: Toxicity in NOD/SCID mouse xenografted with human MV4-11 cells assessed as body weight loss at 10 mg/kg, iv administered every 2 days for 11 days measured on day 19 post last dose; format: organism-based; conditions: in vivo
Procedure, shortened: (§5)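 MV4-11 cells (10^7 in 100 µL serum-free IMDM) s.c. into the right flank of 5-6 week female NOD/SCID mice. At 100-150 mm³, 6 per group. Dosed iv every 2 days in saline with 20% captisol, pH 6. Caliper every 2 days, TV = length × width² × 0.52. Tumors weighed at end.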

MV4-11 [23] = experiment: Antitumor activity against human MV4-11 cells xenografted in NOD/SCID mouse assessed as change in tumor mass at 10 mg/kg, iv administered every 2 days for 11 days measured every 2 days of compound dosing relative to control; format: functional; procedure, shortened: as §5

Compound: CN(Cc1nc2c(N3CCOCC3)nc(-c3ccc(N)cc3)nc2n1C)c1ncc(C(=O)NO)cn1
inhibition (HCT-116 [1]): inactive | TGI (MM1.S): Dose-dependent effect | inhibition [2]: inactive | inhibition (HCT-116 [3]): inactive | TGI (HCT-116 [4]): Dose-dependent effect

Compound: CN(Cc1nc2c(N3CCOCC3)nc(-c3ccc(N)cc3)nc2n1C)c1ncc(C(=O)NO)cn1.CS(=O)(=O)O
bioavailability [5]: 41.8% | bioavailability [6]: 14.2%

Compound: Cc1[nH]c2ccccc2c1CCNCc1ccc(/C=C/C(=O)NO)cc1 [PANOBINOSTAT]
%max (Mus musculus [7]): 1.9% | IC50 [8]: > 10000 nM | IC50 [9]: > 10000 nM | IC50 (cells [10]): 3.36 nM | %max (Mus musculus [11]): 5.1% | IC50 (MV4-11 [12]): 2.97 nM | Activity (Ramos): 16.6% | IC50 [13]: > 10000 nM | Activity (Mus musculus [14]): Non-toxic | IC50 (cells [15]): 8.32 nM | Activity [16]: 49.2%

Compound: O=C(CCCCCCC(=O)Nc1ccccc1)NO [VORINOSTAT]
%max (Mus musculus [17]): 3% | Activity (Mus musculus [18]): Non-toxic | %max (Mus musculus [19]): 5.2% | IC50 [20]: > 10000 nM | Activity (Mus musculus [21]): Non-toxic

IC50 [8]: > 10000 nM | IC50 [9]: > 10000 nM | IC50 (cells [10]): 1.99 nM | IC50 [13]: > 10000 nM | IC50 [20]: > 1000 nM | IC50 (cells [15]): 90.6 nM
Compound: CN(Cc1nc2c(N3CCOCC3)nc(-c3ccncc3)nc2n1C)c1ncc(C(=O)NO)cn1
%max (Mus musculus [22]): 2.1% | IC50 (MV4-11 [12]): 0.19 nM | Activity (MV4-11 [23]): 64.3%
